ChEMBL document CHEMBL2074148, “Interaction of human and rat organic anion transporter 2 with various cephalosporin antibiotics” (Eur J Pharmacol, 2003)

T1: Solute carrier family 22 member 7 (Homo sapiens, UniProt Q9Y694)
T1 sequence (Q9Y694 whole entry): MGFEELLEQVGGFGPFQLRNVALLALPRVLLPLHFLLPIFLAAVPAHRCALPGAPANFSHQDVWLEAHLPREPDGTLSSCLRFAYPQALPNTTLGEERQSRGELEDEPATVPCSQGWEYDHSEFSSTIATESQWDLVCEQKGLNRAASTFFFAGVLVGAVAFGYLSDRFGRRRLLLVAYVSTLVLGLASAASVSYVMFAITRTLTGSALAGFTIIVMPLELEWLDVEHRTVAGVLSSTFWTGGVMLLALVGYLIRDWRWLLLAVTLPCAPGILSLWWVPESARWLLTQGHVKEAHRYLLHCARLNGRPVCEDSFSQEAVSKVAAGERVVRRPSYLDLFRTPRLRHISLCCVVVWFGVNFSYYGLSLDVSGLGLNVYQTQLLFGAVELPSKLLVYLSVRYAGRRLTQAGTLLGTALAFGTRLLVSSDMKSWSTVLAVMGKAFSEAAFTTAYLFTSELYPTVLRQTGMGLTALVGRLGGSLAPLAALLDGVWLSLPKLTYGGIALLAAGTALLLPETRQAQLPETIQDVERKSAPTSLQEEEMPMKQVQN

T2: Solute carrier family 22 member 7 (Rattus norvegicus, UniProt Q5RLM2)
T2 sequence (Q5RLM2 whole entry): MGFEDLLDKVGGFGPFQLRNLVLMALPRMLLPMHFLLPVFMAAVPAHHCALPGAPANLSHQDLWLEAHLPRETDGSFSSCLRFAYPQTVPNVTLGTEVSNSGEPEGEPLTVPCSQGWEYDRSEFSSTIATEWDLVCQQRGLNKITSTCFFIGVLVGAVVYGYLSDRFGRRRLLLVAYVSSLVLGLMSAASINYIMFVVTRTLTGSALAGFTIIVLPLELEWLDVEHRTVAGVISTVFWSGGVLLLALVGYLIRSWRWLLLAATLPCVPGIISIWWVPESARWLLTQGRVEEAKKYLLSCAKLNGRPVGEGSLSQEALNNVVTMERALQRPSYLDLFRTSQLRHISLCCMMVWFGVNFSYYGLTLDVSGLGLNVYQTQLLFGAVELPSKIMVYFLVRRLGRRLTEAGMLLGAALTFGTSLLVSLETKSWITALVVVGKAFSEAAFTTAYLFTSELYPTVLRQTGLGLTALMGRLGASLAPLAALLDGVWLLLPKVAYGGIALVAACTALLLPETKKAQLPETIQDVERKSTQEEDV

T3: Solute carrier family 22 member 11 (Homo sapiens, UniProt Q9NSA0)
T3 sequence (Q9NSA0 whole entry): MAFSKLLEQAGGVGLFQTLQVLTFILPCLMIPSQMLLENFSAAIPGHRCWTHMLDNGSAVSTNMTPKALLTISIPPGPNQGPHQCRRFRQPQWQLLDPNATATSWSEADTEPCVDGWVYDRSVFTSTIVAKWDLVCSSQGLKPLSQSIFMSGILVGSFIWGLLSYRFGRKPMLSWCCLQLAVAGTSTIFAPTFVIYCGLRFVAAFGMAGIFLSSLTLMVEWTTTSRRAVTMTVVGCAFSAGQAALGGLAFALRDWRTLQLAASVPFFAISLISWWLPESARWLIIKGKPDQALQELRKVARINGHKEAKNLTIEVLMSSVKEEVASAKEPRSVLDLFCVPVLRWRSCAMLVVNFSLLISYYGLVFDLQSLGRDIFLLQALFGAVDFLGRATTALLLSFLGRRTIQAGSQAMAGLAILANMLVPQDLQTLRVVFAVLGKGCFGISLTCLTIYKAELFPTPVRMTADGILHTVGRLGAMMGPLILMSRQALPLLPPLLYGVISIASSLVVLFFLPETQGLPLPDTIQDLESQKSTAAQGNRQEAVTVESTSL

T4: Organic anion transporter 3 (Homo sapiens, UniProt Q8TCC7)
T4 sequence (Q8TCC7 whole entry): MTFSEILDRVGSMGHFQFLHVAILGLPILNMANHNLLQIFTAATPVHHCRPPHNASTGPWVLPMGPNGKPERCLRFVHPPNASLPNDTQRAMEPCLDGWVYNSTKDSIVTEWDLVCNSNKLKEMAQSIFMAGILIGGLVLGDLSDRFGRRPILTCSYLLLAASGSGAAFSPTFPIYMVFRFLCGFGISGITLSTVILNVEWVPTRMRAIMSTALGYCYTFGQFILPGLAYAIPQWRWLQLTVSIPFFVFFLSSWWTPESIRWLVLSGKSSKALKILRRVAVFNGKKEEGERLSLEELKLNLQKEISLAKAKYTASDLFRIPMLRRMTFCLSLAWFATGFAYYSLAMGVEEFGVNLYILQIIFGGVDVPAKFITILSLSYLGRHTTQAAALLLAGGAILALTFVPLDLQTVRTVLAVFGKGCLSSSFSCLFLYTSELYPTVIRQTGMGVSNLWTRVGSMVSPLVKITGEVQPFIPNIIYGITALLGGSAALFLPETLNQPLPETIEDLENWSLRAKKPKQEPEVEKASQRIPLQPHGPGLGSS


Columns and labels:
Assay type in all cases: functional, cell-based
[1] = molecular target: T1, Solute carrier family 22 member 7; test: (§1) TP_TRANSPORTER: inhibition of PGF2alpha in OAT2-S2 cells
Summary of the method: (§2)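 S2 cells stably expressing human or rat OAT2, seeded at 1 × 10^5 cells/well and grown for 2 days. Washed, then preincubated 10 min at 37 °C in D-PBS (pH 7.4). Uptake of 50 nM [3H]prostaglandin F2α measured at 37 °C with or without various concentrations of cephalosporin: 20 s for human OAT2, 2 min for rat OAT2. Stopped with ice-cold D-PBS; cells lysed in 0.1 N NaOH; scintillation counting.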

[2] = molecular target: T2, Solute carrier family 22 member 7; test: as §1; summary of the method: as §2
[3] = molecular target: T3, Solute carrier family 22 member 11; test: TP_TRANSPORTER: cell viability in OAT4-S2 cells
Summary of the method: (§3)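 S2 cells stably transfected with the human OAT (pcDNA3.1), alongside mock-transfected controls, were seeded at 1 × 10^5 cells/well and cultured for 2 days. Cells were then exposed to 5 mM cephalosporin, with or without 1 mM probenecid, at 33 °C for 24 h. MTT was added for a further 4 h at 33 °C. Cells were solubilized in isopropanol/HCl and OD read at 570 nm (630 nm reference). Four determinations; mean ± S.E.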

[4] = molecular target: T4, Organic anion transporter 3; test: TP_TRANSPORTER: cell viability in OAT3-S2 cells; summary of the method: as §3
[5] = substrate: CCCCC[C@H](O)/C=C/[C@@H]1[C@@H](C/C=C\CCCC(=O)O)[C@@H](O)C[C@H]1O; test: TP_TRANSPORTER: uptake in OAT2-S2 cells

Row | Molecule | IC50 [1] [mM] | IC50 [2] [mM] | Activity [3] | Activity [4] | Km [5] [µM]
1 | Cn1nnnc1SCC1=C(C(=O)O)N2C(=O)[C@@H](NC(=O)[C@H](O)c3ccccc3)[C@H]2SC1 [CEFAMANDOLE] | 1.57 | 3.18 | – | – | –
2 | CO/N=C(\C(=O)N[C@@H]1C(=O)N2C(C(=O)O)=C(COC(C)=O)CS[C@H]12)c1csc(N)n1 [CEFOTAXIME] | 4.68 | > 5 | – | – | –
3 | CCN1CCN(C(=O)N[C@@H](C(=O)N[C@@H]2C(=O)N3C(C(=O)O)=C(CSc4nnnn4C)CS[C@H]23)c2ccc(O)cc2)C(=O)C1=O [CEFOPERAZONE] | 1.33 | 1.62 | – | – | –
4 | Solute carrier family 22 member 7 (Rattus norvegicus) (protein) MGFEDLLDKVGGFGPFQLRNLVLMALPRMLLPMHFLLPVFMAAVPAHHCALPGAPANLSHQDLWLEAHLPRETDGSFSSCLRFAYPQTVPNVTLGTEVSNSGEPEGEPLTVPCSQGWEYDRSEFSSTIATEWDLVCQQRGLNKITSTCFFIGVLVGAVVYGYLSDRFGRRRLLLVAYVSSLVLGLMSAASINYIMFVVTRTLTGSALAGFTIIVLPLELEWLDVEHRTVAGVISTVFWSGGVLLLALVGYLIRSWRWLLLAATLPCVPGIISIWWVPESARWLLTQGRVEEAKKYLLSCAKLNGRPVGEGSLSQEALNNVVTMERALQRPSYLDLFRTSQLRHISLCCMMVWFGVNFSYYGLTLDVSGLGLNVYQTQLLFGAVELPSKIMVYFLVRRLGRRLTEAGMLLGAALTFGTSLLVSLETKSWITALVVVGKAFSEAAFTTAYLFTSELYPTVLRQTGLGLTALMGRLGASLAPLAALLDGVWLLLPKVAYGGIALVAACTALLLPETKKAQLPETIQDVERKSTQEEDV | – | – | – | – | 0.414

Now from value to molecule, other results behind:

Row | IC50 [1] [mM] | IC50 [2] [mM] | Molecule | Activity [3] | Activity [4] | Km [5] [µM]
5 | 1.41 | 1.5 | CC(=O)OCC1=C(C(=O)O)N2C(=O)[C@@H](NC(=O)Cc3cccs3)[C@H]2SC1 [CEPHALOTHIN] | – | – | –
6 | 4.48 | > 5 | O=C(Cc1cccs1)N[C@@H]1C(=O)N2C(C(=O)[O-])=C(C[n+]3ccccc3)CS[C@H]12 [CEPHALORIDINE] | substrate [] | substrate [] | –
